The data set can be described thus: Toxicity liver stage against HepG2, at 10uM. Further details: test concentration 10 uM, cell line HepG2-A16-CD81EGFP. Format: cell-based. Conditions: human, HepG2-A16-CD81EGFP cells; read-out: INHIBITION
In outline: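 Uninfected HepG2-A16-CD81EGFP cells, 3 × 10^3 per well, 1536-well, plated on prespotted compound at 10 μM final, parasite-free screening media added to match infected plates; puromycin 10 μM positive, DMSO 0.5% negative; run in parallel with 48 h PbLuc assay at 37 °C, 5% CO2; viability by CellTiter-Glo luminescence, normalized to controls.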

The structures appear in SMILES notation.

Regarding `CCCc1nnnn1CC(=O)NCc1cccc(C)c1`, the cytotoxicity at 10 µM is -3.94%.

Turning to `CCn1ncc2c1NC(=O)CC2c1cnc(-c2ccccn2)nc1` (centres undefined), the cytotoxicity at 10 µM was -7.76%. In the case of `Cc1cc(C(=O)N2CCN(c3nc4c(F)cccc4s3)CC2)no1`, the cytotoxicity at 10 µM is -3.64%. As for `O=C(NCc1nnc2n1CCCC2)N1CCc2sccc2C1`, the cytotoxicity at 10 µM is -9.78%. For `Fc1ccc(CN2CCC3(CCCN(c4nncs4)C3)C2)cc1` (centres undefined) the value was -141%. For `CC(C)n1cc(C(=O)NCCc2cn3ccsc3n2)cn1`, the cytotoxicity at 10 µM stood at 8.67%. For `O=C(O)c1cc2c(nc1O)CC(c1cccs1)CC2=O` (centres undefined), the cytotoxicity at 10 µM is 8.32%.

For `CC(=O)N1CC(=O)N(c2ccsc2)CC12CCN(Cc1ccccn1)C2` (centres undefined), the cytotoxicity at 10 µM was determined as 13%. In the case of `Cc1nc(COc2nc(C(C)C)no2)cs1` it was 11.5%; in that of `CC(C)c1cc(C(=O)N2CCN(CC3CC3)[C@@H]3CS(=O)(=O)C[C@@H]32)on1`, 3.05%. Turning to `c1ccc2c(c1)nc1n2[C@@H](CNCc2nccs2)COC1`, the cytotoxicity at 10 µM is -1.4%. For `CCN(CC)S(=O)(=O)N(Cc1ccccn1)Cc1ccccc1C` the value was 16.9%.

On to `CC(=O)N1CCN(Cc2ccc(C(F)(F)F)cc2F)CC(O)C1` (centres undefined), for which the cytotoxicity at 10 µM is -5.34%. Regarding `CCNC(=O)[C@@H]1CCCN1C1(C(=O)NC)CCC1`, the cytotoxicity at 10 µM is -1.66%.

With `CN(CC(O)C(F)(F)F)C(=O)Nc1cccc(Cn2cccn2)c1` (centres undefined), the cytotoxicity at 10 µM was found to be 5.79%.

As for `CC(NC(=O)CNCCn1cccn1)c1ccc2c(c1)OCCO2` (centres undefined), the cytotoxicity at 10 µM was -13%. Consider `Cc1cc(=O)[nH]c(SC(C)C(=O)N2CCC(c3ncc[nH]3)CC2)n1` (centres undefined), for which the cytotoxicity at 10 µM is -16.2%. For `Cc1nc(C2CCCN2Cc2nnc(C3CC3)o2)no1` (centres undefined) the value was -5.97%; for `Cc1cn(CC(=O)Nc2cc(C(C)(C)C)nn2C)cn1`, 0.79%. In the case of `Cc1ncsc1CN1CCn2nc(CCC(=O)N3CCCC3)cc2C1` it was -22.2%; in that of `Cc1nc(NCCN2CCCC2=O)cc(C2CN(C)CCO2)n1` (centres undefined), -10.5%; in that of `CN(Cc1cnn(C)c1)C(=O)c1cc2ccccc2c(=O)[nH]1`, -5.64%.

Turning to `COCC(=O)N1CCC2(CCCN(Cc3cnn(C)c3)C2)C1` (centres undefined), the cytotoxicity at 10 µM was -73.3%. Regarding `CCN(C(C)=O)C1CCN(c2nccc(CCC(F)(F)F)n2)C1` (centres undefined), the cytotoxicity at 10 µM was -4.39%. As to `CC(NC(=O)c1ccoc1)C(=O)N(C)Cc1ccsc1` (centres undefined), the cytotoxicity at 10 µM is -1.77%. Regarding `Cc1cc(N2CCCN(C(=O)Cc3cccnc3)CC2)ccn1`, the cytotoxicity at 10 µM worked out at 2.5%. Regarding `Cc1nc(Nc2cnccn2)cc(C2CCCN2C2CCOCC2)n1` (centres undefined), the cytotoxicity at 10 µM was -17.3%. Regarding `CCN(CC)C(=O)CCNc1cncc(-n2nc(C)cc2C)n1`, the cytotoxicity at 10 µM was found to be 2.41%.

For `O=C(Nc1nccs1)NC1CCOc2ccccc21` (centres undefined), the cytotoxicity at 10 µM was 6.78%. `Cn1cnnc1C1CCCN(C(=O)c2n[nH]c3ccccc23)C1` (centres undefined): the cytotoxicity at 10 µM worked out at 0.914%. As for `COC(=O)C1CCCN1C(=O)c1ccc(-n2nc(C)cc2C)cc1` (centres undefined), the cytotoxicity at 10 µM is -10.5%.

In the case of `CCNC(=O)CN(CC)Cc1nc2c(F)cccc2n1CC`, the cytotoxicity at 10 µM is 9.57%. Consider `Cc1ccc(C(=O)NC2CCCCNC2=O)c(=O)[nH]1` (centres undefined), for which the cytotoxicity at 10 µM was -5.49%.

For the compound `Cc1cn2c(n1)CCC(NC(=O)CCCOCc1ccccc1)C2` (centres undefined), the cytotoxicity at 10 µM is -3.55%. Consider `CC(C)CN1Cc2c(C(=O)N(C)C)ncn2-c2ccccc2S1(=O)=O`, for which the cytotoxicity at 10 µM was determined as 3.63%.

In the case of `CCn1cc(S(=O)(=O)N2CCCCCC2c2cc(C)on2)cn1` (centres undefined), the cytotoxicity at 10 µM stood at 7.43%. For `O=C(NCC1CCS(=O)(=O)C1)c1cccc(CN2CCCC2)c1` (centres undefined), the cytotoxicity at 10 µM was -0.986%. For `Cc1noc(C)c1CN1CCc2ncnc(-c3ccncc3)c2CC1` the value was -87%; for `COCC(NC(=O)c1ccco1)c1cccc(C(F)(F)F)c1` (centres undefined), -3.96%. For `CCS(=O)(=O)N(C)C1CCN(C(=O)c2ccc(Cl)cc2)CC1` the value was -5.87%. For `CCCc1cc(N2CCC(Cc3cccc(C(N)=O)c3)C2)nc(C)n1` (centres undefined) the value was -1.62%; for `Cn1ccnc1CNC(=O)Nc1ccc(OC2CCC2)c(F)c1`, -4.92%. Take `Cc1cc(N2CCC(N(C)Cc3cc(=O)c(O)co3)CC2)nc(C)n1`: the cytotoxicity at 10 µM amounted to 2.34%. Take `NCc1cc(-c2ccccc2)n2nccc2n1`: the cytotoxicity at 10 µM is -14.7%. Regarding `CCOc1ccccc1C(=O)Nc1cccc(C[S+](C)[O-])c1C` (centres undefined), the cytotoxicity at 10 µM is -4.35%. For `CCC1CN(C(=O)c2cnc(-c3ccccc3)s2)CCO1` (centres undefined), the cytotoxicity at 10 µM is -2.63%.

On to `CN(Cc1noc(C2CC2)n1)CC1CCN(CCO)CC1`, for which the cytotoxicity at 10 µM is -3.96%. In the case of `CCN1Cc2ccccc2N(C(=O)C2CCC2)CCC1=O`, the cytotoxicity at 10 µM was -3.53%. Take `CCn1nc(C)c(CNC(=O)C2COc3ccccc3C2)c1C` (centres undefined): the cytotoxicity at 10 µM was found to be 9.39%.

In the case of `COc1ccnc(NCC2CN(C3CC3)CCO2)n1` (centres undefined), the cytotoxicity at 10 µM was -7.97%.

Turning to `Cn1cc2ncn(CCC3CCN(Cc4ccccc4)C3)c(=O)c2n1` (centres undefined), the cytotoxicity at 10 µM stood at 1.28%.

As for `Cc1c(CCC(=O)N2CCCC2c2ccnc(N(C)C)c2)cnn1C` (centres undefined), the cytotoxicity at 10 µM was found to be 0.469%.

As to `Fc1ccc(CNCCn2cccn2)c(F)c1`, the cytotoxicity at 10 µM was 8.59%. As for `CC(C)CN1CCN(C(=O)CCn2cccn2)CC1`, the cytotoxicity at 10 µM was -5.45%.

As for `Cc1nccn1CC1CCN(C(=O)c2cccs2)CC1`, the cytotoxicity at 10 µM was -14.2%. With `COc1ccc(N2CCC(N3CCOC(C(F)(F)F)C3)CC2)cc1` (centres undefined), the cytotoxicity at 10 µM is -20.5%.

With `Cc1ccc(CS(=O)(=O)NCc2ccco2)cc1`, the cytotoxicity at 10 µM is -2.11%. As to `O=C(O)C1CC2(CCN(c3nccc4ccccc34)CC2)CN1` (centres undefined), the cytotoxicity at 10 µM is -2.65%. In the case of `CN1CCCC1c1cc2cccnc2n1Cc1ccc(F)cc1` (centres undefined), the cytotoxicity at 10 µM was 5.44%. As for `O=C(CCc1ccco1)Nc1cccc(S(=O)(=O)C(F)F)c1`, the cytotoxicity at 10 µM was -42.5%.

On to `CCc1cc(N2CC(N3CCCCC3C)C2)n2nccc2n1` (centres undefined), for which the cytotoxicity at 10 µM is -4.85%. As to `CCN(CC)CCSc1ncnc2[nH]ncc12`, the cytotoxicity at 10 µM is -4.44%. As for `CSCCC(C)(O)CNS(=O)(=O)Cc1cccc(C)c1` (centres undefined), the cytotoxicity at 10 µM stood at 1.09%. For the compound `O=C1COC2(CCN(Cc3cccs3)CC2)CN1c1cccnc1`, the cytotoxicity at 10 µM is -125%. As for `Cn1cc(CN2CCCC3(CCN(C(=O)c4ccccn4)C3)C2)cn1` (centres undefined), the cytotoxicity at 10 µM is -66.9%. On to `Cc1cnc2c(c1NCc1ccccn1)c(=O)n(C)c(=O)n2C`, for which the cytotoxicity at 10 µM was -4.32%. As to `O=C(COC1CCOC1)N(CC(F)F)c1cccc(Cl)c1` (centres undefined), the cytotoxicity at 10 µM worked out at 3.44%. For `O=C(c1cc(=O)c(OCc2ccccc2F)co1)N1CCSCC1`, the cytotoxicity at 10 µM is -3.82%. As to `Cc1ccc(CC(=O)Nc2cc(C(C)C)n[nH]2)cn1`, the cytotoxicity at 10 µM was -1.71%. On to `CS(=O)(=O)Cc1cccc(C(=O)N2CCCC(n3cccn3)C2)c1` (centres undefined), for which the cytotoxicity at 10 µM amounted to 5.05%.

`Cc1nn(C)c2cn(C(C)C(=O)NCc3cccc(F)c3)nc12` (centres undefined): the cytotoxicity at 10 µM stood at 6.61%.

As to `CC(NC(=O)NCCCN(C)S(C)(=O)=O)c1ccncc1` (centres undefined), the cytotoxicity at 10 µM was -0.409%.

For `O=C(O)CN(C(=O)c1ccccc1)[C@H]1C[C@H]2CCOC[C@H]2C1`, the cytotoxicity at 10 µM is -1.03%.

As for `COCC1CCCCN1C(=O)c1cc(-c2cccc(OC)c2)n[nH]1` (centres undefined), the cytotoxicity at 10 µM is 9.34%.

Turning to `FC(F)(F)c1cccnc1N1CCC(OC2CCOCC2)CC1`, the cytotoxicity at 10 µM was -8.44%. For `N#Cc1cccc(NC2CC(=O)N(CCCc3ccccc3)C2)n1` (centres undefined), the cytotoxicity at 10 µM was 5.82%.

In the case of `CC(=O)N(C)c1nc(Cn2nnnc2C(C)C)cs1`, the cytotoxicity at 10 µM was -2.01%.

For `Cc1cnn(CCNCC(=O)N(C)C(C)c2ccccc2)c1` (centres undefined), the cytotoxicity at 10 µM is 8.83%. As to `CC1CCCCN1C(=O)COCc1nc(-c2ccncc2)no1` (centres undefined), the cytotoxicity at 10 µM was 1.79%. Turning to `Cc1cccc(C)c1OCC(=O)NS(=O)(=O)c1c(C)noc1C`, the cytotoxicity at 10 µM was -2.28%.

On to `CC(C)c1cc(C(=O)O)nc2[nH]c(=O)[nH]c(=O)c12`, for which the cytotoxicity at 10 µM is -3.25%. In the case of `Cc1ncsc1CNC(=O)N(Cc1ccccc1)CC(C)(C)O`, the cytotoxicity at 10 µM is -10.2%.

In the case of `CNC(=O)Cc1noc(Cc2ccc3c(c2)CCCC3)n1`, the cytotoxicity at 10 µM is -14.1%.

`CCc1nccn1C1CCCN(C(=O)c2ccn(-c3ccccc3)n2)C1` (centres undefined): the cytotoxicity at 10 µM was 5.84%. Consider `O=C(CC1CCN(c2ncnc3cccc(F)c23)CC1)N1CCCC1`, for which the cytotoxicity at 10 µM is 7.28%. In the case of `CCc1cc(C(=O)N2CCC(C3CCN(c4ncccn4)CC3)C2)on1` (centres undefined) it was 2.25%; in that of `OCCn1nccc1C1CCN(CCOc2ccccc2F)CC1`, -5.25%; in that of `CCC(O)CN1CCN(C(=O)c2cc(Cl)cc3cccnc23)CC1` (centres undefined), -13.7%.

As to `CC(=O)N1CCN(CCCSCc2ccccc2)CC1`, the cytotoxicity at 10 µM was 1.64%. Consider `CC(Cn1cncn1)Nc1ccc(-c2nccn2C)nn1` (centres undefined), for which the cytotoxicity at 10 µM was -3.73%. Turning to `Cc1nn(CCO)c(C)c1CNC1CCc2c(Cl)cccc21` (centres undefined), the cytotoxicity at 10 µM is -6.34%. Regarding `CSc1ccsc1C(=O)NC(Cc1ccccc1)C(N)=O` (centres undefined), the cytotoxicity at 10 µM was -5.24%. Take `Fc1cnc(N2CC[C@@H](N3CCOCC3)[C@@H]2Cc2ccncc2)nc1`: the cytotoxicity at 10 µM was 0.81%. `O=C1NCCN1C1CCN(Cc2nc(-c3ccsc3)no2)CC1`: the cytotoxicity at 10 µM was 44.8%. As to `COc1cccc(CCCNC(=O)N2CCC(O)(C(F)(F)F)C2)c1` (centres undefined), the cytotoxicity at 10 µM is -4.25%.

With `Cc1noc(C)c1CN1CCC(N(C)Cc2nnc(C3CC3)n2C)C1` (centres undefined), the cytotoxicity at 10 µM is -4.03%. In the case of `CC(c1ccc(Cl)cc1)N1CCN(CCCS(N)(=O)=O)CC1` (centres undefined), the cytotoxicity at 10 µM was -1.44%.

Consider `CNc1nc(CNC(=O)Nc2cc(Cl)ccc2F)cs1`, for which the cytotoxicity at 10 µM was -6.95%. With `Cn1cc(CN2CCC3(CC2)CN(C(=O)c2cnccn2)CCO3)cn1`, the cytotoxicity at 10 µM was -5.49%.
